Published values of several laboratories.
Lines come from different studies, so protocols differ.
Target: Maternal embryonic leucine zipper kinase (MELK, Homo sapiens, UniProt Q14680)

`CCC(=O)N[C@H]1CC[C@@H](C(=O)N(C)c2ccc(-c3nc4ccccc4o3)cc2)C1` has a remaining binding of 94% (cell-free assay, competition with immobilised ligand; 1 µM).
With `N#CCCc1ccc2c(c1)-c1[nH]c3ccc([N+](=O)[O-])cc3c1CC(=O)N2` the remaining signal was 88.6% (cell-free assay; 0.5 µM).
`Cc1sc(C(=O)NC2COC2)cc1-n1cc(NC(=O)Nc2c(F)cccc2Cl)cn1` gave a remaining activity of 103% (enzyme activity, inhibitor; 10 µM).
For `CCN(CC)CCNC(=O)c1c(C)[nH]c(/C=C2\C(=O)Nc3ccc(F)cc32)c1C`, the inhibition was 99% (enzyme activity, inhibitor; 10 µM).
For `COc1cc2c(Nc3ccc(Br)cc3F)ncnc2cc1OCC1CCN(C)CC1`, the remaining signal was 94.4% (cell-free assay; 0.5 µM).
With `C[C@@H](c1cccc(C#N)c1)n1cc(Cl)cc(C(N)=O)c1=N` the remaining binding was 78% (cell-free assay, competition with immobilised ligand; 1 µM).
`Nc1ncnc2occ(-c3ccc(NC(=O)Nc4cc(C(F)(F)F)ccc4F)cc3)c12` gave a remaining signal of 8.1% (cell-free assay, inhibitor; 20 µM).
`Cc1ccc(Nc2nccc(N(C)c3ccc4c(C)n(C)nc4c3)n2)cc1S(N)(=O)=O` gave an inhibition of 7% (enzyme activity, inhibitor; 0.3 µM).
For `Cc1cnc(NC2CCOCC2)nc1-n1cnc(C(=O)NC(CN)c2cc(F)cc(Cl)c2)c1` (centres unmarked), the remaining activity was 49% (enzyme activity, inhibitor, radiometric; 1 µM).
`CCN(CC)c1ccc(C2=NNC(=O)CC2C)cc1[N+](=O)[O-]` (centres unmarked) gave a remaining activity of 92% (enzyme activity, inhibitor; 10 µM).
`Oc1cccc(-c2nc(N3CCOCC3)c3oc4ncccc4c3n2)c1` gave a remaining activity of 104% (enzyme activity, inhibitor; 10 µM).
The remaining binding of `C[C@H](NC(=O)c1cnc2n1[C@](C)(Cc1ccc(C#N)cc1)C(=O)N2c1cc(Cl)c(F)c(Cl)c1)C(=O)NC1(c2ccccn2)CC1` is reported as 86% (cell-free assay, competition with immobilised ligand; 1 µM).
`COc1cc(/C=C/C(=O)CC(=O)/C=C/c2ccc(O)c(OC)c2)ccc1O` has an activity vs control of 74% (enzyme activity, inhibitor; 1 µM).
`C[C@H](c1ccnc(Nc2nc3ccc(-c4cc(N(C)C)ncn4)cc3[nH]2)c1)N1CCN(C(=O)CC(F)(F)F)CC1` gave a remaining binding of 100% (cell-free assay, competition with immobilised ligand; 0.1 µM).
`CC(C)(C)C(=O)c1sc(NC2CCCCC2)nc1N` has a remaining activity of 89% (enzyme activity, inhibitor; 10 µM).
For `CNC(=O)c1cc(Oc2ccc(NC(=O)Nc3ccc(Cl)c(C(F)(F)F)c3)cc2)ccn1`, the inhibition was 4% (enzyme activity, inhibitor; 0.3 µM).
The remaining binding of `CC(=O)Nc1c(C(C)=O)c(=O)n(C)c2nc(-c3ccc(Cl)cc3Cl)c(-c3ccc(Cl)cc3)cc12` is reported as 100% (cell-free assay, competition with immobilised ligand; 1 µM).
With `COc1cc2ncnc(Nc3ccc(Oc4ccccc4)cc3C)c2cc1OC` the inhibition was 0% (enzyme activity, inhibitor; 1 µM).
The remaining signal of `COc1cc2ncnc(Nc3ccc(F)c(Cl)c3)c2cc1OCCCN1CCOCC1` is reported as 77.7% (cell-free assay; 0.5 µM).
`COc1cc(Nc2cnc(C#N)c(O[C@H](C)CN(C)C)n2)ncc1-c1cnn(C)c1` gave a remaining activity of 109% (enzyme activity, inhibitor, radiometric; 1 µM).
For `Clc1ccc(Nc2nnc(Cc3ccncc3)c3ccccc23)cc1`, the remaining signal was 83.7% (cell-free assay; 0.5 µM).
`COc1cc(-c2cc(-c3ccc(N4CCNCC4)cc3)cnc2C)cc(OC)c1OC` gave an inhibition of 8% (enzyme activity, inhibitor; 1 µM).
For `Cc1noc([C@H]2C[C@@H](c3ccc(C(F)(F)F)cc3)CN(C(=O)N3CCS(=O)(=O)C3)C2)n1`, the remaining binding was 100% (cell-free assay, competition with immobilised ligand; 1 µM).
`Cc1ccc(NC(=O)c2ccc(C)c(C(F)(F)F)c2)cc1C#Cc1nn(C2CCC(O)CC2)c2ncnc(N)c12` (centres unmarked) has a remaining signal of 23% (cell-free assay; 10 µM).
The remaining activity of `CC(C)(C)c1nc2c(s1)c1nc(N)ncc1c1ccc(NS(=O)(=O)c3c(F)cccc3F)c(F)c12` is reported as 41% (enzyme activity, inhibitor, radiometric; 1 µM).
`Cc1ncc([N+](=O)[O-])n1C(=NO)c1ccccc1C(F)(F)F` has an inhibition of 13.9% (enzyme activity, inhibitor; 10 µM).
`FC(F)(F)Oc1cccc(-c2cnc3ccc(-c4ccncc4)nn23)c1` gave an activity vs control of 84% (enzyme activity, inhibitor, radiometric; 1 µM).
`C#Cc1cccc(Nc2ncnc3cc(OCCOC)c(OCCOC)cc23)c1` has a remaining signal of 88.6% (cell-free assay; 0.5 µM).
`CNC(=O)Nc1ccc2c(c1)[C@@]1(CC2)OC(=O)N(CC(=O)N(Cc2ccc(F)cc2)[C@@H](C)C(F)(F)F)C1=O` gave a remaining binding of 100% (cell-free assay, competition with immobilised ligand; 1 µM).
With `Nc1nc(NC2CCCCC2)sc1C(=O)c1ccccc1` the remaining activity was 70% (enzyme activity, inhibitor; 10 µM).
`COc1cc(-c2cn(C3CCc4c(F)cccc4N(CC(F)(F)F)C3=O)nn2)ccc1-n1cnc(C)c1` (centres unmarked) gave a remaining binding of 100% (cell-free assay, competition with immobilised ligand; 1 µM).
With `COc1cc(Cl)c(C(=O)N[C@@H](CN[C@H]2CC[C@@H](N)CC2)Cc2ccc(C#N)cc2)cc1-c1ccc(CN[C@H](C)c2ccc(C)cc2)o1` the remaining activity was 98% (enzyme activity, inhibitor; 1 µM).
